Laboratory results published in ChEMBL document CHEMBL1255424, “Antistaphylococcal activity of ACHN-490 tested alone and in combination with other agents by time-kill assay” (2010).

Key:
Format in all cases: functional
Staphylococcus aureus [1] = assay: Antibacterial activity against vancomycin-intermediate Staphylococcus aureus isolate 1006 after 24 hrs by modified broth macrodilution method; settings: isolate 1006, 24 h
How it was run: (§1)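 MIC read after 24 h incubation by modified broth macrodilution, validated per CLSI recommendations, against recent clinical MRSA isolates (hospital- and community-acquired, hVISA, VISA, VRSA). Daptomycin tests ran in Mueller-Hinton broth with added calcium.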

Staphylococcus aureus [2] = assay: Antibacterial activity against vancomycin-intermediate Staphylococcus aureus isolate 1016 after 24 hrs by modified broth macrodilution method; settings: isolate 1016, 24 h; how it was run: as §1
Staphylococcus aureus [3] = assay: Antibacterial activity against vancomycin-intermediate Staphylococcus aureus after 24 hrs by modified broth macrodilution method; how it was run: as §1

Measured: MIC

CC(=O)NC[C@H]1CN(c2ccc(N3CCOCC3)c(F)c2)C(=O)O1 [LINEZOLID]
1 µg/mL: all assays above
